From ChEMBL document CHEMBL1127041, “(Imidazolylphenyl)pyrrol-2-one inhibitors of cardiac cAMP phosphodiesterase” (J Med Chem, 1993) come the findings set out here.

Assay [1] is filed under the species Mustela putorius furo. Put plainly: In vitro inotropic effect, 20% increase in the force of contraction of isolated ferret papillary muscle strips (Not reached at 100 uM). In kind it is functional. The conditions noted are these: Muscle tissue. In a few lines:
(§1)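 Isolated ferret papillary muscle in vitro. The read-out is the dose that gives a 20% rise in contractile force over control (EC20). "NR" means this rise was not reached at 100 μM.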

The species named for assay [2] is Canis lupus familiaris. The assay is described as follows: (§2) Inhibition of cAMP PDE in canine cardiac tissue. The settings on record: concentration not given here. The gist of the method:
(§3)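 The enzyme was partially purified cAMP phosphodiesterase from canine brain or cardiac tissue. IC50 is the concentration giving 50% inhibition, taken from the mean of three separate dose-response determinations. Near the IC50, inhibition at the test doses ranged by less than ±8%.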

For assay [3], the species on record is Canis lupus familiaris. The assay is described as follows: Inhibition of cAMP PDE in canine brain. The conditions noted are these: concentration not given here. The gist of the method: as §3
For assay [4], the system named is Canis familiaris. The assay is described as follows: Mean percentage change in heart rate of pentobarbital anesthetized dogs at 1 mg/kg. In kind it is functional, Canis lupus familiaris. In a few lines: (§4)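 Pentobarbital-anesthetized dogs were given the agent intravenously at 1 and 3 mg/kg. Left ventricular dP/dt, heart rate and mean arterial pressure were monitored. Values are mean percent change from control ± SEM, n = 4.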

In assay [5] the test system is Canis familiaris. Put plainly: Mean percentage change in heart rate of pentobarbital anesthetized dogs at 3 mg/kg. In kind it is functional, Canis lupus familiaris. The gist of the method:
as §4

Assay [6] has as its system Canis familiaris. Put plainly: Mean percentage change in the left ventricular contractility (dP/dt) in pentobarbital anesthetized dogs at 1 mg/kg. In kind it is functional, Canis lupus familiaris, Heart left ventricle. The gist of the method:
as §4

The subject of assay [7] is Canis familiaris. Put plainly: Mean percentage change in the left ventricular contractility (dP/dt) in pentobarbital anesthetized dogs at 3 mg/kg. In kind it is functional, Canis lupus familiaris, Heart left ventricle. In a few lines:
as §4

Assay [8] relates to Canis familiaris. The assay is described as follows: Percentage decrease in Mean arterial pressure in pentobarbital anesthetized dogs at 1 mg/kg. In kind it is functional, Canis lupus familiaris, Artery. The gist of the method: as §4
The subject of assay [9] is Canis familiaris. Put plainly: Percentage decrease in Mean arterial pressure in pentobarbital anesthetized dogs at 3 mg/kg. In kind it is functional, Canis lupus familiaris, Artery. The gist of the method: as §4
For assay [10], the species on record is Mustela putorius furo. Put plainly: In vitro inotropic effect, 20% increase in the force of contraction of isolated ferret papillary muscle strips. In kind it is functional. The conditions noted are these: Muscle tissue. In a few lines:
as §1

Assay [11] in a line: as §2. Also on record: species or system Canis lupus familiaris. In a few lines:
as §3

For assay [12], the species on record is Canis lupus familiaris. Put plainly: Percentage inhibition of cAMP PDE in canine brain tissue. In kind it is tissue-based. The conditions noted are these: dose or concentration not given here.
Assay [13] can be described thus: Inhibition of cAMP PDE from canine brain. Details: species or system Canis lupus familiaris. In a few lines:
as §3

Assay [14] deals with Canis familiaris. Put plainly: Mean percentage change in heart rate of pentobarbital anesthetized dogs at 0.1 mg/kg. In kind it is functional, Canis lupus familiaris. The gist of the method:
(§5)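 Pentobarbital-anesthetized dogs received doses of 0.1 and 0.3 mg/kg. Left ventricular dP/dt, heart rate and mean arterial pressure were monitored. Values are mean percent change from control ± SEM, n = 6.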

Assay [15] deals with Canis familiaris. The assay is described as follows: Mean percentage change in heart rate of pentobarbital anesthetized dogs at 0.3 mg/kg. In kind it is functional, Canis lupus familiaris. The gist of the method: as §5
The subject of assay [16] is Canis familiaris. Put plainly: Mean percentage change in the left ventricular contractility (dP/dt) in pentobarbital anesthetized dogs at 0.1 mg/kg. In kind it is functional, Canis lupus familiaris, Heart left ventricle. The gist of the method: as §5
Assay [17] deals with Canis familiaris. Put plainly: Mean percentage change in the left ventricular contractility (dP/dt) in pentobarbital anesthetized dogs at 0.3 mg/kg. In kind it is functional, Canis lupus familiaris, Heart left ventricle. The gist of the method: as §5
Assay [18] has as its system Canis familiaris. The assay is described as follows: Percentage decrease in Mean arterial pressure in pentobarbital anesthetized dogs at 0.1 mg/kg. In kind it is functional, Canis lupus familiaris, Artery. The gist of the method: as §5
In assay [19] the test system is Canis familiaris. Put plainly: Percentage decrease in Mean arterial pressure in pentobarbital anesthetized dogs at 0.3 mg/kg. In kind it is functional, Canis lupus familiaris, Artery. The gist of the method: as §5
For assay [20], the species on record is Mustela putorius furo. The assay is described as follows: In vitro inotropic effect, 20% increase in the force of contraction of isolated ferret papillary muscle strips (two EC20 determinations). In kind it is functional. The settings on record: Muscle tissue. The gist of the method: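 Contractile force was measured in isolated ferret papillary muscle in vitro. EC20 is the dose that gives a 20% increase in force. Two separate EC20 determinations were made.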

The source made the active and inactive calls. No cut-off for these calls is given here.

As to `COc1ccc(C2CNC(=O)C2)cc1OC` (configuration not stated), the EC20 entry in assay [1] is recorded as “Not reached”. In addition, the results for the inhibition in [2] and in assay [3] were 3% and 36%, respectively.
Consider `CC1=C(c2ccc(-n3ccnc3)cc2)CNC1=O`, for which the Increase in assay [4] is 7%; in assay [5], 19%; in [6] it was 40%; in assay [7], 75%. Moreover, the Decrease in [8] is recorded as 3%; in [9], 14%. This compound also had an EC20 in assay [10] of 2.3 µM. The compound also came in with a 50% inhibitory concentration (IC50) in assay [11] of 25 µM. The inhibition in assay [12] amounted to 16%.
Regarding `CCC1=C(c2ccc(-n3ccnc3)cc2)CNC1=O`, the Increase in assay [4] stood at 9%; in assay [5], 21%; in [6], 21%; in [7], 44%. Moreover, the Decrease worked out at 13% in [8] and 22% in assay [9]. Moreover, in assay [10], the 20% effect concentration (EC20) worked out at 10.7 µM. The same compound returned a concentration for half-maximal inhibition (IC50) in [11] of 48 µM. Also, the inhibition in assay [12] stood at 10%.
As for `CCC1=C(c2ccc(-n3ccnc3C)cc2)CNC1=O`, the Increase in assay [4] was determined as 8%; in [5] it was 22%; in [6] it was 52%; in [7], 80%. For the same compound, the Decrease amounted to 18% in assay [8] and 30% in assay [9]. The compound further came in with a 20% effect concentration (EC20) in assay [10] of 4.8 µM. The half-maximal inhibitory concentration (IC50) in assay [11] was found to be 39 µM. Also, in assay [12], the inhibition was below 5%.
Turning to `COc1ccc(C2=C(C)C(=O)NC2)cc1OC`, the EC20 in [10] is 3.8 µM. Moreover, the half-inhibitory concentration (IC50) in assay [13] came out at 100 µM; in assay [11], 26 µM.
Turning to `Cc1[nH]c(=O)c(C#N)cc1-c1ccncc1` [MILRINONE], the Increase in [14] stood at 19%; in assay [15], 32%; in assay [16] it was 57%; in [17] it was 81%. In addition, the Decrease was 13% in assay [18] and 30% in assay [19]. Also, it took 0.5 µM to reach the 20% level in [10] (EC20). In addition, half-maximal inhibition in [11] (IC50) was put at 5.5 µM. In addition, the inhibition in assay [12] stood at 34%.
With `COc1ccc(C2=CC(=O)NC2)cc1OC`, in [20], the EC20 worked out at 6.5 µM. In assay [13], this compound came in with a half-inhibitory concentration (IC50) of 40 µM. In addition, the inhibition in [2] turned out to be 46%.
Regarding `CC1=C(c2ccc(-n3ccnc3C)cc2)CNC1=O`, the Increase worked out at 7% in assay [4], 14% in assay [5], 14% in [6] and 33% in assay [7]. In addition, the values for the Decrease in assay [8] and in assay [9] were 6% and 10%, respectively. The same compound showed an EC20 in assay [10] of 10.2 µM. It took 30 µM to reach half-maximal inhibition in assay [11] (IC50). Further, the inhibition in assay [12] worked out at 10%.
Regarding `COc1ccc(C2CNC(=O)C2)cc1OC1CCCC1` (configuration not stated) [ROLIPRAM], the EC20 result in assay [1] was “inactive”. The same compound gave an IC50 in assay [13] of 0.8 µM. The same compound came in with an inhibition in assay [2] of 28%.
